# Measured values: ChEMBL document CHEMBL2396544, “1,4-Diaryl-substituted triazoles as cyclooxygenase-2 inhibitors: Synthesis, biological evaluation and molecular modeling studies” (Bioorg Med Chem, 2013)
# Legend:
# [1] = Selectivity index, ratio of IC50 for ovine COX1 to IC50 for human recombinant COX2
# In short: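 Ovine COX-1 and human recombinant COX-2 tested in parallel with a fluorescent COX inhibitor screening kit. […] The index is the COX-1 IC50 divided by the COX-2 IC50.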
# [2] = target: T1, Prostaglandin G/H synthase 1 (Ovis aries, UniProt P05979); experiment: Inhibition of ovine COX1 by fluorescence assay
# T1 sequence (P05979 whole entry): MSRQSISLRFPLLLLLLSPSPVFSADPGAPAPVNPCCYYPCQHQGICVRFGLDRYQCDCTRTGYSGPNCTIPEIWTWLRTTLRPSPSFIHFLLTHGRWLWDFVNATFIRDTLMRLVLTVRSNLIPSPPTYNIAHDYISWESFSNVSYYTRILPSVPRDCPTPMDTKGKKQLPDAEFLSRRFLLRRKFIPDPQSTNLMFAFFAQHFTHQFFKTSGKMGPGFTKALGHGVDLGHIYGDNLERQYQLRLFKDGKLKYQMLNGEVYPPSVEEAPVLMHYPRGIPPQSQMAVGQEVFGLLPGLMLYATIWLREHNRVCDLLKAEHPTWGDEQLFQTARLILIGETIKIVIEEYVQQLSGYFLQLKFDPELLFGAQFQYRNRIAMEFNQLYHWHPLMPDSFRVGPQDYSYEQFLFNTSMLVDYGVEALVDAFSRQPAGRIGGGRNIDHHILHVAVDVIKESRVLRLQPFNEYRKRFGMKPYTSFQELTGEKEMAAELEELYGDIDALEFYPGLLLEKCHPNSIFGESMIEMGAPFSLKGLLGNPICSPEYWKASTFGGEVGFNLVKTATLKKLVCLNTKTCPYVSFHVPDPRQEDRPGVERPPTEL
# In short: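 Ovine COX-1 tested in vitro with a fluorescent COX-1/COX-2 inhibitor screening kit. Each value is the mean of three determinations, with deviation from the mean under 10%.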
# [3] = target: T2, Prostaglandin G/H synthase 2 (Homo sapiens, UniProt P35354); experiment: Inhibition of human recombinant COX2 by fluorescence assay
# T2 sequence (P35354 whole entry): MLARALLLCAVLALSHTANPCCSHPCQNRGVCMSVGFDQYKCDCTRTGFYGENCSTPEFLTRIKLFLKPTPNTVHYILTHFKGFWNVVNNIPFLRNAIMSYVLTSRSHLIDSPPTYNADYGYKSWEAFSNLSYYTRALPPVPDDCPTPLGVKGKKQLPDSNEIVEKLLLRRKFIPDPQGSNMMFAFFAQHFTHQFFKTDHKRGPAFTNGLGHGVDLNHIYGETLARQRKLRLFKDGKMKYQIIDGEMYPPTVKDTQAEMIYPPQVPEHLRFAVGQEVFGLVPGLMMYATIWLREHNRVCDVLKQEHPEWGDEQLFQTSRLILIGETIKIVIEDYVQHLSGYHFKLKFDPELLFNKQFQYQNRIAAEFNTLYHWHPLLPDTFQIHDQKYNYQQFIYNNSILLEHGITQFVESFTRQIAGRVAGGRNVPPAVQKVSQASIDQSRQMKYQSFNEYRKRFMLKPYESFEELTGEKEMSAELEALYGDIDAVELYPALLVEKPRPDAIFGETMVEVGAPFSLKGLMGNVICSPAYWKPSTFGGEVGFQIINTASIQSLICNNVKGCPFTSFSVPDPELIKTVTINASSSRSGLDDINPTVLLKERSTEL
Compound,Ratio IC50 [1],IC50 [2] [µM],IC50 [3] [µM]
Cc1ccc(-c2cn(CCc3ccc(S(N)(=O)=O)cc3)nn2)cc1,> 29,> 100,3.4
NS(=O)(=O)c1ccc(-n2cc(-c3ccc(Cl)cc3)nn2)cc1,16.1,21,1.3
COc1ccc(-c2cn(CCc3ccc(S(N)(=O)=O)cc3)nn2)cc1,> 3.7,> 100,27
COc1ccc(-c2cn(-c3ccc(S(N)(=O)=O)cc3)nn2)cc1,> 9.1,> 100,11
Cc1ccc(-c2cn(-c3ccc(S(N)(=O)=O)cc3)nn2)cc1,4.6,65,14
NS(=O)(=O)c1ccc(-n2cc(-c3ccc(F)cc3)nn2)cc1,> 7.4,> 100,13.5

# More lines, now with the values ahead:
Ratio IC50 [1],IC50 [2] [µM],IC50 [3] [µM],Compound
> 588,> 100,0.17,NS(=O)(=O)c1ccc(CCn2cc(-c3ccc(Cl)cc3)nn2)cc1
> 91,> 100,1.1,NS(=O)(=O)c1ccc(CCn2cc(-c3ccccc3)nn2)cc1
> 3.6,> 100,28,NS(=O)(=O)c1ccc(Cn2cc(-c3ccc(Cl)cc3)nn2)cc1
> 7.7,> 100,13,COc1ccc(-c2cn(Cc3ccc(S(N)(=O)=O)cc3)nn2)cc1
6,39,6.5,NS(=O)(=O)c1ccc(Cn2cc(-c3ccccc3)nn2)cc1
> 77,> 100,1.3,NS(=O)(=O)c1ccc(-n2cc(-c3ccccc3)nn2)cc1
> 100,> 100,1,NS(=O)(=O)c1ccc(CCn2cc(-c3ccc(F)cc3)nn2)cc1
> 83,> 100,1.2,Cc1ccc(-c2cn(Cc3ccc(S(N)(=O)=O)cc3)nn2)cc1
13.3,20,1.5,NS(=O)(=O)c1ccc(Cn2cc(-c3ccc(F)cc3)nn2)cc1
